Results of several laboratories.
Compare with care: the assays were run in different laboratories. pIC50: −log10 of the molar value.
Read-out: cell growth or viability

SMILES	cell line	test	setting	pIC50
NNc1nc2c(Cl)cc(Cl)cc2c(=O)n1-c1ccccc1	SW480	MTT	48 h	< 3.70
C=C1CC[C@@H]2[C@](C)(CO)[C@H](O)CC[C@@]2(C)[C@@H]1C/C=C1/C(=O)OC[C@H]1O	SW480	MTT	24 h	5.29
COc1ccc(Nc2ncnc3c2ncn3Cc2ccc(C(=O)NO)cc2)cc1	MM1.S	MTT	72 h	5.69
NNc1nc2c(Cl)cc(Cl)cc2c(=O)n1-c1ccc(Cl)cc1	SW480	MTT	48 h	< 3.70
COc1cccc2c1C(=O)c1c(O)c3c(c(O)c1C2=O)C[C@@](O)(C(=O)CO)C[C@@H]3O[C@H]1C[C@H](N)[C@H](O)[C@H](C)O1	SW480	MTT	72 h	6.12
NNc1nc2ccc(Br)cc2c(=O)n1-c1ccc(F)cc1	SW480	MTT	48 h	4.83
CC1=CC(=O)C(C(C)C)=CC1=O	FR2	SRB	48 h	> 4.00
Cc1cc2c(C(N)=O)cccc2n1-c1nc2c(c(NCc3ccccc3)n1)CCCN2	MM1.S	–	72 h	6.15
CCOc1cc2ncc(C#N)c(Nc3ccc(OCc4ccccn4)c(Cl)c3)c2cc1NC(=O)/C=C/CN(C)C	NCI-N87	ATP luminescence	–	7.73
CC1(P2(=O)CCCCC2)CCCCC1	SW480	MTT	72 h	< 4.00
CS(=O)(=O)CCNCc1ccc(-c2ccc3ncnc(Nc4ccc(OCc5cccc(F)c5)c(Cl)c4)c3c2)o1	NCI-N87	ATP luminescence	–	7.24
O=C(NO)c1ccc(Cn2cnc3c(Nc4ccc(Br)cc4F)ncnc32)cc1	MM1.S	MTT	72 h	5.73
O=C(NO)Nc1nc2c(Cl)cc(Cl)cc2c(=O)n1-c1ccc(Cl)cc1	SW480	MTT	48 h	< 3.70
CCCN1CC(Oc2ccc([C@@H]3c4[nH]c5ccccc5c4C[C@@H](C)N3CC(C)(C)F)cc2)C1	CAMA-1	–	–	6.90
COc1cccc2c1C(=O)c1c(O)c3c(c(O)c1C2=O)C[C@@](O)(C(=O)CO)C[C@@H]3O[C@H]1C[C@H](N)[C@H](O)[C@H](C)O1	HGC-27	–	96 h	6.78
Cc1ccc(NNc2nc3c(Cl)cc(Cl)cc3c(=O)n2-c2ccccc2)cc1	SW480	MTT	48 h	3.88
Nc1ccccc1NC(=O)c1ccc(Cn2cnc3c(Nc4ccc(Cl)cc4)ncnc32)cc1	MM1.S	MTT	72 h	5.95
O=C(NO)Nc1nc2c(Cl)cc(Cl)cc2c(=O)n1-c1ccccc1	SW480	MTT	48 h	< 3.70
O=C(NO)c1ccc(Cn2cnc3c(Nc4ccc(Cl)cc4)ncnc32)cc1	MM1.S	MTT	72 h	5.58
C#Cc1cccc(Nc2ncnc3cc(OCCOC)c(OCCOC)cc23)c1	SW480	MTT	48 h	4.95
CC(=O)Nc1ccc(O)cc1	THLE-2	MTT	–	4.54
Cc1nc(Nc2ncc(C(=O)Nc3c(C)cccc3Cl)s2)cc(N2CC[C@H](O)C2)n1	Toledo	ATP luminescence	72 h	< 5.00
COc1cccc2c1C(=O)c1c(O)c3c(c(O)c1C2=O)C[C@@](O)(C(=O)CO)C[C@@H]3O[C@H]1C[C@H](N)[C@H](O)[C@H](C)O1	SW480	MTT	24 h	6.10
